Measured values as given in paper PMC3144551 (Science signaling, 2011).
Entries after “also recorded” stand apart in the source; their conditions may differ.

What was measured:
MrgprA3 = assay: Calcium imaging of MrgprA3-expressing CHO cells; assay type: cell-based, mouse; conditions: chloroquine 100 µM; n = 155 cells
Outline: (§1)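 Each receptor was transfected individually into CHO cells. Cells were loaded with fura-2 acetoxymethyl ester for 45 min at 37°C, washed, and imaged at 340- and 380-nm excitation to detect intracellular free Ca2+. There were at least three independent experiments, with at least 100 cells analysed each time.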

[1] = system: WT DRG neurons electroporated with siRNA; assay: Calcium imaging of WT DRG neurons electroporated with siRNA; assay type: cell-based, mouse; conditions: CQ 1 mM
mice [2] = conditions: cited from earlier work
mice [3] = assay: Scratching behavior after injection into the nape of the neck; assay type: in vivo, mouse; conditions: trypsin 200 µg, 50 µl, PAR2^−/− n = 6 vs WT n = 6
Outline: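 Male mice aged 2 to 3 months (20 to 30 g) were backcrossed to C57BL/6 for at least 10 generations and scored blind to genotype. A scratching bout was continuous hindpaw scratching directed at the injection site. Bouts were counted in 5-min intervals over a 30-min observation period after injection.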

mouse hindpaws = assay: Thermal hyperalgesia, paw withdrawal latency to radiant heat; assay type: in vivo; conditions: trypsin 100 ng, 10 µl, intraplantar; WT n = 7, Mrgpr-clusterΔ^−/− n = 8, PAR2^−/− n = 10
human subjects = conditions: ref [5], cited from earlier work
DRG neurons = assay: Whole-cell current-clamp recording of cultured DRG neurons; assay type: cell-based, mouse; conditions: n = 6; perfused with 1 mM SLIGRL or BAM(8–22) for 20 s, pH 7.38, room temperature (~25°C)
MrgprC11 [4] = biological target: T1, MrgprC11 (Mus musculus, UniProt Q8CIP3); conditions: ref [8], [11]; cited from earlier work
T1 sequence (Q8CIP3 1-322): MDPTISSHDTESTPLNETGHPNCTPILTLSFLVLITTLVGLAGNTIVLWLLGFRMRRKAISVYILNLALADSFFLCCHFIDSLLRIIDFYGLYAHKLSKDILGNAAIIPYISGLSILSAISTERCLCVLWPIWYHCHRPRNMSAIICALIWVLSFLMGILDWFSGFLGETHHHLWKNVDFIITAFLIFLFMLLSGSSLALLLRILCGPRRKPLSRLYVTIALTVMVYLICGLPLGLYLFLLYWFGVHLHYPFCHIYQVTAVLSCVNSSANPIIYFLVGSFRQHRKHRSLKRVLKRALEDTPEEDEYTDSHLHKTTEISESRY

MrgprC11 [5] = biological target: T1, MrgprC11; assay: Calcium imaging of MrgprC11-expressing CHO cells; assay type: cell-based; conditions: for activation of MrgprC11 (calcium response): MrgprC11-expressing CHO cells, concentration not given
MrgprC11 [6] = biological target: T1, MrgprC11; assay: Calcium imaging of Mrgpr-clusterΔ^−/− DRG neurons electroporated with MrgprC11; assay type: cell-based; conditions: MrgprC11-expressing Mrgpr-clusterΔ^−/− neurons, n = 66; BAM(8–22) 2 µM
human MrgprX1 = assay: Calcium imaging of MrgprX1-expressing CHO cells; assay type: cell-based; conditions: Ca^2+ imaging, fig. S4
Outline: as §1

human MrgprX4 = assay: Calcium imaging of MrgprX4-expressing CHO cells; assay type: cell-based; conditions: Ca^2+ imaging, fig. S4
Outline: as §1

human MrgprX3 = assay: Calcium imaging of MrgprX3-expressing CHO cells; assay type: cell-based; conditions: Ca^2+ imaging, fig. S4
Outline: as §1

human MrgprX2 = assay: Calcium imaging of MrgprX2-expressing CHO cells; assay type: cell-based; conditions: Ca^2+ imaging, fig. S4
Outline: as §1

Question: With `CCN(CC)CCCC(C)Nc1ccnc2cc(Cl)ccc12` (stereo not shown) [chloroquine] as the molecule, how does the “calcium response, MrgprA3-expressing CHO cells” value (MrgprA3) read?
Answer: could be activated by chloroquine; also recorded: responded

Question: And the chloroquine sensitivity ([1]; WT DRG neurons + MrgprA3 siRNA)?
Answer: abolished the chloroquine response

Question: And the chloroquine sensitivity ([1]; WT DRG neurons + MrgprA3 siRNA, listed as CQ)?
Answer: completely abolished CQ sensitivity

Question: What about the chloroquine sensitivity ([1]; WT DRG neurons + MrgprC11 siRNA, n = 7 CQ-sensitive neurons) of the same molecule?
Answer: still sensitive

Question: With trypsin as the molecule, how does the “scratching response to trypsin in mice” value (mice [2]; injection into nape of neck, ref [4]) read?
Answer: induces a scratching response

Question: What about the “scratching behavior in mice” value (mice [2]; intradermal injection, ref [3], [4]) of the same molecule?
Answer: elicit scratching behavior in mice

Question: And the “trypsin-induced scratching in PAR2^−/− mice” value (mice [3])?
Answer: significantly stronger in PAR2^−/− mice; also recorded: scratched significantly more than did wild-type controls

Question: And the “trypsin-induced thermal hyperalgesia (paw withdrawal latency)” value (mouse hindpaws)?
Answer: comparable among wild-type, Mrgpr knockout, and PAR2 knockout mice; also recorded: comparable among the three groups

Question: And the itch in humans (human subjects; skin application, [6])?
Answer: induces itch in humans

Question: Which results are given for “bovine adrenal medulla peptide [BAM(8–22)]”?
Answer: evoked scratching in Mrgpr-clusterΔ^−/− mice (mice [2]; Mrgpr-clusterΔ^−/− mice, ref [8]): reduced; Mrgpr-dependent scratching response (mice [2]; ref [8]): induces an Mrgpr-dependent scratching response; action potentials evoked in SLIGRL-sensitive WT DRG neurons (DRG neurons): All of them also generated action potentials; agonism at MrgprC11 (MrgprC11 [4]): specific agonist for MrgprC11; calcium response, MrgprC11-expressing CHO cells (MrgprC11 [5]; BAM(8–22) 2 µM, n = 150 cells): responded; increase in [Ca^2+]i (MrgprC11 [6]): showed increased [Ca^2+]i

Question: For “SLIGRL [SLIGRL without amidation (−NH2)]”, which “activation of MrgprC11 (calcium response)” value (MrgprC11 [5]) is on record?
Answer: None of these derivatives induced significant calcium responses in cells

Question: What does the source list for SLIGKV?
Answer: calcium response, MrgprX1-expressing CHO cells (human MrgprX1): insensitive to the peptide; calcium response, MrgprX4-expressing CHO cells (human MrgprX4): insensitive to the peptide; calcium response, MrgprX3-expressing CHO cells (human MrgprX3): insensitive to the peptide; calcium response, MrgprX2-expressing CHO cells (human MrgprX2): exhibited a response; itch in human subjects (human subjects; intracutaneous injection, low millimolar range): provokes itch in human subjects

Question: For LRGILS-NH2, which “activation of MrgprC11 (calcium response)” value (MrgprC11 [5]) is on record?
Answer: None of these derivatives induced significant calcium responses in cells
